Measurements collected from several papers.
Protocols differ between the studies behind these lines.
Target: Vascular endothelial growth factor receptor 3 (FLT4, Homo sapiens, UniProt P35916)

| Structure (SMILES) | effect on | action | method | tested at | measurement | value |
| --- | --- | --- | --- | --- | --- | --- |
| C1=C/COCc2cc(ccc2OCCN2CCCC2)Nc2nccc(n2)-c2cccc(c2)COC/1 | binding | – | – | 0.1 µM | remaining binding | 69% |
| CCCCC(=O)Nc1ccc(-c2ccc3ncn(CCC)c(=O)c3c2)cn1 | binding | – | competition with immobilised ligand | 0.5 µM | remaining binding | 100% |
| C=CC(=O)N1CCC([C@@H]2CCNc3c(C(N)=O)c(-c4ccc(Oc5ccccc5)cc4)nn32)CC1 | cell-free assay | – | – | 1 µM | inhibition | 12% |
| O=C1C=C(Nc2ccc(OCc3cn(Cc4ccc(Br)cc4)nn3)cc2)C(=O)c2ccccc21 | enzyme activity | inhibitor | radiometric | 10 µM | inhibition | 26% |
| COc1ccc2[nH]c3c4[nH]c5ccc(OC)cc5c4c4c(c3c2c1)C(=O)NC4=O | binding | – | competition with immobilised ligand | 1 µM | remaining binding | 71% |
| CC#CC(=O)N1CCC[C@H]1c1nc(-c2ccc(C(=O)Nc3ccccn3)cc2)c2c(N)nccn12 | enzyme activity | inhibitor | – | 1 µM | inhibition | 0% |
| CN1CCN(C(=O)c2ccc(NC(=O)Nc3ccc(N(C)c4ccnc(Nc5ccc(CS(C)(=O)=O)cc5)n4)cc3)cc2)CC1 | binding | – | competition with immobilised ligand | 1 µM | remaining binding | 2% |
| COc1ccc2oc(-c3ccc4nc(N)oc4c3)c/c(=N\c3ccccc3NC(=O)CCN)c2c1 | binding | – | – | 1 µM | remaining binding | 105% |
